# Source: ChEMBL document CHEMBL1687778, “Genetic determinants involved in the susceptibility of Pseudomonas aeruginosa to beta-lactam antibiotics” (2010)
# Experiments:
# [1] = test system: Pseudomonas aeruginosa; experiment: Antimicrobial activity against Pseudomonas aeruginosa PA14 PA1195 harboring mutation in putative dimethylarginine dimethylaminohydrolase by Etest method; assay type: functional
# Procedure, shortened: (§1)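 Overnight LB cultures (37°C) diluted in sterile 0.85% NaCl to about 1 × 10^7 CFU/ml. 100 µl spread on Mueller-Hinton agar, one Etest strip per plate, 18 h at 37°C. Ceftazidime, imipenem and meropenem tested. Wild-type PA14 plate included in each set. Each mutant verified in triplicate.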
# [2] = test system: Pseudomonas aeruginosa; experiment: Antimicrobial activity against wild type Pseudomonas aeruginosa PA14 by Etest method; assay type: functional
# Procedure, shortened: (§2)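 Etest MIC. Overnight LB cultures at 37°C were diluted in sterile 0.85% NaCl to about 1 × 10^7 CFU/ml. 100 µl was spread on Mueller-Hinton agar, one strip was placed per plate, and plates were incubated at 37°C for 18 h. Equal cell numbers were seeded per plate, and results were verified in triplicate. PA14 wild type was included in each set as a susceptibility control.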
# [3] = test system: Pseudomonas aeruginosa; experiment: Antimicrobial activity against Pseudomonas aeruginosa PA14 PA3247 harboring mutation in putative aspartyl aminopeptidase by Etest method; assay type: functional; procedure, shortened: as §1
# [4] = test system: Pseudomonas aeruginosa; experiment: Antimicrobial activity against Pseudomonas aeruginosa harboring pBBR1MCS-3 expressing algU mutant gene by Etest method; assay type: functional
# Procedure, shortened: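 Etest MIC run in triplicate on a plasmid-carrying strain. The Mueller-Hinton agar contained tetracycline at 20 µg/ml for plasmid maintenance. The inoculum was about 1 × 10^7 CFU/ml in 0.85% NaCl, from an overnight LB culture grown at 37°C; 100 µl was spread per plate. One strip was placed per plate, with incubation at 37°C for 18 h.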
# [5] = test system: Pseudomonas aeruginosa; experiment: Antimicrobial activity against Pseudomonas aeruginosa harboring pBBR-mucD complemented gene by Etest method
# [6] = test system: Pseudomonas aeruginosa; experiment: Antimicrobial activity against Pseudomonas aeruginosa PA14 PA5003 harboring mutation in conserved hypothetical protein by Etest method; assay type: functional; procedure, shortened: as §2
# [7] = test system: Pseudomonas aeruginosa; experiment: Antimicrobial activity against Pseudomonas aeruginosa PA14 PA3262 harboring fklB mutant gene by Etest method; assay type: functional; procedure, shortened: as §2
# [8] = test system: Pseudomonas aeruginosa; experiment: Antimicrobial activity against Pseudomonas aeruginosa PA14 PA4459 harboring mutation in Conserved hypothetical protein by Etest method; assay type: functional; procedure, shortened: as §2
# [9] = test system: Pseudomonas aeruginosa; experiment: Antimicrobial activity against Pseudomonas aeruginosa PA14 PA2487 harboring mutation in hypothetical protein by Etest method; assay type: functional; procedure, shortened: as §1
# [10] = test system: Pseudomonas aeruginosa; experiment: Antimicrobial activity against Pseudomonas aeruginosa PA14 PA3520 harboring mutation in putative periplasmic metal-binding protein by Etest method; assay type: functional; procedure, shortened: as §2
# [11] = test system: Pseudomonas aeruginosa; experiment: Antimicrobial activity against Pseudomonas aeruginosa PA14 PA4088 harboring mutation in putative aminotransferase by Etest method; assay type: functional; procedure, shortened: as §2
# [12] = test system: Pseudomonas aeruginosa; experiment: Antimicrobial activity against Pseudomonas aeruginosa PA14 PA4550 harboring fimU mutant gene by Etest method; assay type: functional; procedure, shortened: as §2
# [13] = test system: Pseudomonas aeruginosa; experiment: Antimicrobial activity against Pseudomonas aeruginosa harboring algU mutant gene by Etest method; assay type: functional; procedure, shortened: as §2
# [14] = test system: Pseudomonas aeruginosa; experiment: Antimicrobial activity against Pseudomonas aeruginosa PA14 PA3145 harboring wbpL mutant gene by Etest method; assay type: functional; procedure, shortened: as §1
# [15] = test system: Pseudomonas aeruginosa; experiment: Antimicrobial activity against Pseudomonas aeruginosa harboring mucD mutant gene by Etest method
# [16] = test system: Pseudomonas aeruginosa; experiment: Antimicrobial activity against Pseudomonas aeruginosa PA14 PA0908 harboring mutation in hypothetical protein by Etest method; assay type: functional; procedure, shortened: as §1
# [17] = test system: Pseudomonas aeruginosa; experiment: Antimicrobial activity against Pseudomonas aeruginosa PA14 PA1348 harboring mutation in conserved hypothetical protein by Etest method; assay type: functional; procedure, shortened: as §1
# [18] = test system: Pseudomonas aeruginosa; experiment: Antimicrobial activity against Pseudomonas aeruginosa PA14 PA14_43090 harboring mutation in hypothetical protein by Etest method; assay type: functional; procedure, shortened: as §1
# [19] = test system: Pseudomonas aeruginosa; experiment: Antimicrobial activity against Pseudomonas aeruginosa PA14 PA0503 harboring mutation in Putative biotin synthesis protein BioC by Etest method; assay type: functional; procedure, shortened: as §1
# [20] = test system: Pseudomonas aeruginosa; experiment: Antimicrobial activity against Pseudomonas aeruginosa PA14 PA5005 harboring mutation in putative carbamoyltransferase by Etest method; assay type: functional; procedure, shortened: as §2
# [21] = test system: Pseudomonas aeruginosa; experiment: Antimicrobial activity against Pseudomonas aeruginosa PA14 PA3721 harboring nalC mutant gene by Etest method; assay type: functional; procedure, shortened: as §2
# [22] = test system: Pseudomonas aeruginosa; experiment: Antimicrobial activity against Pseudomonas aeruginosa PA14 PA4005 harboring mutation in conserved hypothetical protein by Etest method; assay type: functional; procedure, shortened: as §2
# [23] = test system: Pseudomonas aeruginosa; experiment: Antimicrobial activity against Pseudomonas aeruginosa PA14 PA3649 harboring mutation in putative membrane-associated zinc metalloprotease by Etest method; assay type: functional; procedure, shortened: as §2
# [24] = test system: Pseudomonas aeruginosa; experiment: Antimicrobial activity against Pseudomonas aeruginosa harboring pBBR1MCS-3 expressing mucD mutant gene by Etest method
# [25] = test system: Pseudomonas aeruginosa; experiment: Antimicrobial activity against Pseudomonas aeruginosa PA14 PA5443 harboring uvrD mutant gene by Etest method; assay type: functional; procedure, shortened: as §2
# [26] = test system: Pseudomonas aeruginosa; experiment: Antimicrobial activity against Pseudomonas aeruginosa PA14 PA2023 harboring galU mutant gene by Etest method; assay type: functional; procedure, shortened: as §1
# [27] = test system: Pseudomonas aeruginosa; experiment: Antimicrobial activity against Pseudomonas aeruginosa harboring pBBR-algU complemented gene by Etest method
# [28] = test system: Pseudomonas aeruginosa; experiment: Antimicrobial activity against Pseudomonas aeruginosa PA14 PA3433 harboring mutation in putative transcriptional regulator, LysR family by Etest method; assay type: functional; procedure, shortened: as §2
# [29] = test system: Pseudomonas aeruginosa; experiment: Antimicrobial activity against Pseudomonas aeruginosa PA14 PA5001 harboring mutation in conserved hypothetical protein by Etest method; assay type: functional; procedure, shortened: as §2
# [30] = test system: Pseudomonas aeruginosa; experiment: Antimicrobial activity against wild type Pseudomonas aeruginosa by Etest method
# [31] = test system: Pseudomonas aeruginosa; experiment: Antimicrobial activity against Pseudomonas aeruginosa PA14 PA0764 harboring mucB mutant gene by Etest method; assay type: functional; procedure, shortened: as §1
# [32] = test system: Pseudomonas aeruginosa; experiment: Antimicrobial activity against Pseudomonas aeruginosa PA14 PA3704 harboring wspE mutant gene by Etest method; assay type: functional; procedure, shortened: as §2
# [33] = test system: Pseudomonas aeruginosa; experiment: Antimicrobial activity against Pseudomonas aeruginosa PA14 PA4402 harboring argJ mutant gene by Etest method; assay type: functional; procedure, shortened: as §2
# [34] = test system: Pseudomonas aeruginosa; experiment: Antimicrobial activity against Pseudomonas aeruginosa PA14 PA1483 harboring cycH mutant gene by Etest method; assay type: functional; procedure, shortened: as §1
# [35] = test system: Pseudomonas aeruginosa; experiment: Antimicrobial activity against Pseudomonas aeruginosa PA14 PA4753 harboring mutation in putative RNA-binding protein by Etest method; assay type: functional; procedure, shortened: as §2
# [36] = test system: Pseudomonas aeruginosa; experiment: Antimicrobial activity against Pseudomonas aeruginosa PA14 PA5192 harboring pckA mutant gene by Etest method; assay type: functional; procedure, shortened: as §2
# [37] = test system: Pseudomonas aeruginosa; experiment: Antimicrobial activity against Pseudomonas aeruginosa PA14 PA3259 harboring mutation in conserved hypothetical protein by Etest method; assay type: functional; procedure, shortened: as §2
# [38] = test system: Pseudomonas aeruginosa; experiment: Antimicrobial activity against Pseudomonas aeruginosa PA14 PA4109 harboring ampR mutant gene by Etest method; assay type: functional; procedure, shortened: as §2
Structure (SMILES),MIC [1] [µg/mL],MIC [2] [µg/mL],MIC [3] [µg/mL],MIC [6] [µg/mL],MIC [7] [µg/mL],MIC [8] [µg/mL],MIC [9] [µg/mL],MIC [10] [µg/mL],MIC [11] [µg/mL],MIC [12] [µg/mL],MIC [14] [µg/mL],MIC [16] [µg/mL],MIC [17] [µg/mL],MIC [18] [µg/mL],MIC [19] [µg/mL],MIC [20] [µg/mL],MIC [21] [µg/mL],MIC [22] [µg/mL],MIC [23] [µg/mL],MIC [25] [µg/mL],further results
C[C@@H](O)[C@H]1C(=O)N2C(C(=O)O)=C(SCCNC=N)C[C@H]12 [IMIPENEM ANHYDROUS],0.38,0.5,0.38,0.5,0.25,0.25,0.5,0.5,0.38,0.5,0.38,1.5,0.5,0.38,0.19,0.25,0.5,0.064,0.25,0.5,MIC [4]: 0.38 µg/mL; MIC [5]: 0.5 µg/mL; MIC [13]: 0.38 µg/mL; MIC [15]: 0.25 µg/mL; MIC [24]: 0.25 µg/mL; MIC [26]: 0.094 µg/mL; MIC [27]: 0.5 µg/mL; MIC [28]: 0.19 µg/mL; MIC [29]: 0.38 µg/mL; MIC [30]: 0.5 µg/mL; MIC [31]: 0.25 µg/mL; MIC [32]: 0.5 µg/mL; MIC [33]: 0.38 µg/mL; MIC [34]: 0.5 µg/mL; MIC [35]: 0.5 µg/mL; MIC [36]: 0.38 µg/mL; MIC [37]: 0.5 µg/mL
C[C@@H](O)[C@H]1C(=O)N2C(C(=O)O)=C(S[C@@H]3CN[C@H](C(=O)N(C)C)C3)[C@H](C)[C@H]12 [MEROPENEM],0.125,0.125,0.125,0.25,0.125,0.125,0.125,0.38,0.125,0.125,0.094,0.25,0.5,0.125,0.125,0.125,0.38,0.094,0.125,0.094,MIC [26]: 0.38 µg/mL; MIC [28]: 0.125 µg/mL; MIC [29]: 0.38 µg/mL; MIC [31]: 0.125 µg/mL; MIC [32]: 0.25 µg/mL; MIC [38]: 0.125 µg/mL; MIC [33]: 0.19 µg/mL; MIC [34]: 0.125 µg/mL; MIC [35]: 0.064 µg/mL; MIC [36]: 0.25 µg/mL; MIC [37]: 0.125 µg/mL
